Reference: ChEMBL document CHEMBL1153843, “Synthesis and biological evaluation of novel luteolin derivatives as antibacterial agents” (2009)
≈ marks a conversion by molar mass, not a printed value.

Assays:
Type in all cases: functional
Bacillus subtilis = assay: Antibacterial activity against Bacillus subtilis after 24 hrs by MTT method
Outline: (§1)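 MIC by broth microdilution in MH medium, with MTT colorimetric read-out. Compounds come from a 50 mg/mL DMSO stock and are serially diluted in the plates. Inoculum is about 10⁵ cfu/mL, incubated at 37 °C for 24 h. The MIC is first read visually. MTT at 2 mg/mL in PBS (0.01 mol/L, pH 7.4) is then added, with a further 4–5 h at room temperature.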

Staphylococcus aureus = assay: Antibacterial activity against Staphylococcus aureus after 24 hrs by MTT method; outline: as §1
Pseudomonas fluorescens = assay: Antibacterial activity against Pseudomonas fluorescens after 24 hrs by MTT method; outline: as §1
Escherichia coli = assay: Antibacterial activity against Escherichia coli after 24 hrs by MTT method; outline: as §1

In the case of `O=c1cc(-c2ccc3c(c2)OCCO3)oc2cc(OCCNC3CCCC3)cc(O)c12`, the MIC (Bacillus subtilis) is reported as 6.25 µg/mL (≈ 14.8 µM), the MIC (Staphylococcus aureus) is reported as 12.5 µg/mL (≈ 29.5 µM) and the MIC (Pseudomonas fluorescens) is reported as 12.5 µg/mL (≈ 29.5 µM). For the same compound, the MIC (Escherichia coli) was 25 µg/mL (≈ 59 µM).

In the case of `CN1CCN(CCOc2cc(O)c3c(=O)cc(-c4ccc5c(c4)OCCO5)oc3c2)CC1`, the MIC (Bacillus subtilis) is reported as 6.25 µg/mL (≈ 14.3 µM), the MIC (Staphylococcus aureus) is reported as 12.5 µg/mL (≈ 28.5 µM) and the MIC (Pseudomonas fluorescens) is reported as 6.25 µg/mL (≈ 14.3 µM). For the same compound, the MIC (Escherichia coli) was 12.5 µg/mL (≈ 28.5 µM).

Work on `O=c1cc(-c2ccc3c(c2)OCCO3)oc2cc(OCCNCCN3CCOCC3)cc(O)c12` yielded an MIC (Bacillus subtilis) of 1.56 µg/mL (≈ 3.33 µM), an MIC (Staphylococcus aureus) of 6.25 µg/mL (≈ 13.3 µM) and an MIC (Pseudomonas fluorescens) of 3.12 µg/mL (≈ 6.67 µM). The MIC (Escherichia coli) was 12.5 µg/mL (≈ 26.7 µM).

For `CCCCNCCOc1cc(O)c2c(=O)cc(-c3ccc4c(c3)OCCO4)oc2c1`, the MIC (Bacillus subtilis) was 12.5 µg/mL (≈ 30.4 µM), the MIC (Staphylococcus aureus) was 25 µg/mL (≈ 60.8 µM) and the MIC (Pseudomonas fluorescens) was 6.25 µg/mL (≈ 15.2 µM). The MIC (Escherichia coli) was 25 µg/mL (≈ 60.8 µM).

`O=c1cc(-c2ccc3c(c2)OCCO3)oc2cc(OCCNCCCN3CCOCC3)cc(O)c12` showed an MIC (Bacillus subtilis) of 1.56 µg/mL (≈ 3.24 µM), an MIC (Staphylococcus aureus) of 3.12 µg/mL (≈ 6.48 µM) and an MIC (Pseudomonas fluorescens) of 3.12 µg/mL (≈ 6.48 µM). For the same compound, the MIC (Escherichia coli) was 6.25 µg/mL (≈ 13 µM).

Work on `CCCN(CCC)CCOc1cc(O)c2c(=O)cc(-c3ccc4c(c3)OCCO4)oc2c1` yielded an MIC (Bacillus subtilis) of 12.5 µg/mL (≈ 28.4 µM), an MIC (Staphylococcus aureus) of 12.5 µg/mL (≈ 28.4 µM) and an MIC (Pseudomonas fluorescens) of 6.25 µg/mL (≈ 14.2 µM). For the same compound, the MIC (Escherichia coli) was 25 µg/mL (≈ 56.9 µM).

Compound `O=c1cc(-c2ccc3c(c2)OCCO3)oc2cc(OCCBr)cc(O)c12` has an MIC (Bacillus subtilis) of 12.5 µg/mL (≈ 29.8 µM), an MIC (Staphylococcus aureus) of 25 µg/mL (≈ 59.6 µM) and an MIC (Pseudomonas fluorescens) of 12.5 µg/mL (≈ 29.8 µM). The MIC (Escherichia coli) was 25 µg/mL (≈ 59.6 µM).

Work on `CCCNCCOc1cc(O)c2c(=O)cc(-c3ccc4c(c3)OCCO4)oc2c1` yielded an MIC (Bacillus subtilis) of 12.5 µg/mL (≈ 31.5 µM), an MIC (Staphylococcus aureus) of 25 µg/mL (≈ 62.9 µM) and an MIC (Pseudomonas fluorescens) of 12.5 µg/mL (≈ 31.5 µM). The MIC (Escherichia coli) was 25 µg/mL (≈ 62.9 µM).

Work on `O=c1cc(-c2ccc3c(c2)OCCO3)oc2cc(OCCNCc3ccc(F)cc3)cc(O)c12` yielded an MIC (Bacillus subtilis) of 1.56 µg/mL (≈ 3.37 µM), an MIC (Staphylococcus aureus) of 3.12 µg/mL (≈ 6.74 µM) and an MIC (Pseudomonas fluorescens) of 6.25 µg/mL (≈ 13.5 µM). For the same compound, the MIC (Escherichia coli) was 12.5 µg/mL (≈ 27 µM).

In the case of `O=c1cc(-c2ccc3c(c2)OCCO3)oc2cc(OCCN3CCCCC3)cc(O)c12`, the MIC (Bacillus subtilis) is reported as 6.25 µg/mL (≈ 14.8 µM), the MIC (Staphylococcus aureus) is reported as 12.5 µg/mL (≈ 29.5 µM) and the MIC (Pseudomonas fluorescens) is reported as 12.5 µg/mL (≈ 29.5 µM). For the same compound, the MIC (Escherichia coli) was 12.5 µg/mL (≈ 29.5 µM).

Work on `CCN(CC)CCOc1cc(O)c2c(=O)cc(-c3ccc4c(c3)OCCO4)oc2c1` yielded an MIC (Bacillus subtilis) of 12.5 µg/mL (≈ 30.4 µM), an MIC (Staphylococcus aureus) of 25 µg/mL (≈ 60.8 µM) and an MIC (Pseudomonas fluorescens) of 12.5 µg/mL (≈ 30.4 µM). The MIC (Escherichia coli) was 25 µg/mL (≈ 60.8 µM).

`CC1(C)S[C@@H]2[C@H](NC(=O)Cc3ccccc3)C(=O)N2[C@H]1C(=O)O` [PENICILLIN G] gave an MIC (Bacillus subtilis) of 1.56 µg/mL (≈ 4.67 µM), an MIC (Staphylococcus aureus) of 1.56 µg/mL (≈ 4.67 µM) and an MIC (Pseudomonas fluorescens) of 6.25 µg/mL (≈ 18.7 µM). It also gave an MIC (Escherichia coli) of 6.25 µg/mL (≈ 18.7 µM).

With `O=c1cc(-c2ccc3c(c2)OCCO3)oc2cc(OCCN3CCCC3)cc(O)c12` the MIC (Bacillus subtilis) was 6.25 µg/mL (≈ 15.3 µM), the MIC (Staphylococcus aureus) was 12.5 µg/mL (≈ 30.5 µM) and the MIC (Pseudomonas fluorescens) was 12.5 µg/mL (≈ 30.5 µM). The MIC (Escherichia coli) was 12.5 µg/mL (≈ 30.5 µM).

`NC[C@H]1O[C@H](O[C@H]2[C@H](O)[C@@H](O[C@H]3O[C@H](CO)[C@@H](O)[C@H](N)[C@H]3O)[C@H](N)C[C@@H]2N)[C@H](N)[C@@H](O)[C@@H]1O` [BEKANAMYCIN] was tested, and the MIC (Bacillus subtilis) was 0.39 µg/mL (≈ 0.807 µM), the MIC (Staphylococcus aureus) was 1.56 µg/mL (≈ 3.23 µM) and the MIC (Pseudomonas fluorescens) was 3.12 µg/mL (≈ 6.46 µM). The MIC (Escherichia coli) was 3.12 µg/mL (≈ 6.46 µM).

Compound `O=c1cc(-c2ccc3c(c2)OCCO3)oc2cc(OCCNCCO)cc(O)c12` has an MIC (Bacillus subtilis) of 12.5 µg/mL (≈ 31.3 µM), an MIC (Staphylococcus aureus) of 25 µg/mL (≈ 62.6 µM) and an MIC (Pseudomonas fluorescens) of 6.25 µg/mL (≈ 15.6 µM). The MIC (Escherichia coli) was 25 µg/mL (≈ 62.6 µM).

With `O=c1cc(-c2ccc3c(c2)OCCO3)oc2cc(O)cc(O)c12` the MIC (Bacillus subtilis) was 12.5 µg/mL (≈ 40 µM), the MIC (Staphylococcus aureus) was 25 µg/mL (≈ 80.1 µM) and the MIC (Pseudomonas fluorescens) was 12.5 µg/mL (≈ 40 µM). It also gave an MIC (Escherichia coli) of 50 µg/mL (≈ 160 µM).

Compound `O=c1cc(-c2ccc3c(c2)OCCO3)oc2cc(OCCNCc3ccccc3)cc(O)c12` has an MIC (Bacillus subtilis) of 3.12 µg/mL (≈ 7.02 µM), an MIC (Staphylococcus aureus) of 6.25 µg/mL (≈ 14 µM) and an MIC (Pseudomonas fluorescens) of 6.25 µg/mL (≈ 14 µM). The MIC (Escherichia coli) was 12.5 µg/mL (≈ 28.1 µM).

With `O=c1cc(-c2ccc3c(c2)OCCO3)oc2cc(OCCNC3CCCCC3)cc(O)c12` the MIC (Bacillus subtilis) was 6.25 µg/mL (≈ 14.3 µM), the MIC (Staphylococcus aureus) was 12.5 µg/mL (≈ 28.6 µM) and the MIC (Pseudomonas fluorescens) was 12.5 µg/mL (≈ 28.6 µM). It also gave an MIC (Escherichia coli) of 25 µg/mL (≈ 57.1 µM).

Work on `CC(C)CNCCOc1cc(O)c2c(=O)cc(-c3ccc4c(c3)OCCO4)oc2c1` yielded an MIC (Bacillus subtilis) of 12.5 µg/mL (≈ 30.4 µM), an MIC (Staphylococcus aureus) of 25 µg/mL (≈ 60.8 µM) and an MIC (Pseudomonas fluorescens) of 12.5 µg/mL (≈ 30.4 µM). The MIC (Escherichia coli) was 25 µg/mL (≈ 60.8 µM).

Compound `O=c1cc(-c2ccc3c(c2)OCCO3)oc2cc(OCCN3CCNCC3)cc(O)c12` has an MIC (Bacillus subtilis) of 6.25 µg/mL (≈ 14.7 µM), an MIC (Staphylococcus aureus) of 12.5 µg/mL (≈ 29.4 µM) and an MIC (Pseudomonas fluorescens) of 6.25 µg/mL (≈ 14.7 µM). For the same compound, the MIC (Escherichia coli) was 12.5 µg/mL (≈ 29.4 µM).

With `O=c1cc(-c2ccc3c(c2)OCCO3)oc2cc(OCCN3CCOCC3)cc(O)c12` the MIC (Bacillus subtilis) was 3.12 µg/mL (≈ 7.35 µM), the MIC (Staphylococcus aureus) was 6.25 µg/mL (≈ 14.7 µM) and the MIC (Pseudomonas fluorescens) was 6.25 µg/mL (≈ 14.7 µM). It also gave an MIC (Escherichia coli) of 12.5 µg/mL (≈ 29.4 µM).

`O=c1cc(-c2ccc(O)c(O)c2)oc2cc(O)cc(O)c12` [LUTEOLIN] showed an MIC (Bacillus subtilis) of 25 µg/mL (≈ 87.3 µM), an MIC (Staphylococcus aureus) of 50 µg/mL (≈ 175 µM) and an MIC (Pseudomonas fluorescens) of 25 µg/mL (≈ 87.3 µM). The MIC (Escherichia coli) was 50 µg/mL (≈ 175 µM).
